MC4R antag cAMP – blocks human MC4R cAMP signaling; P32245; MC4R-expressing cells, MTII-stimulated cAMP, LANCE TR-FRET; inhibition, % at 6.5 µM; 360,000 tested, 0.48% active;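 active = inhibition above its plate's cutoff, the mean of tested wells on that plate plus 3 SD, cut at about 29% in these data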;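 also: 0% = Melanotan II alone and 100% = Melanotan II plus saturating MCL0020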
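Test system: U2OS cells stably expressing human melanocortin 4 receptor (MC4R); also added: Melanotan II challenge; compound: 6.5 µM single dose; timing: 30-min compound preincubation, 1-h Melanotan II challenge, 1-h detection, room temperature; signal: Eu-cAMP/anti-cAMP TR-FRET, emission 671 nm; repeats: one well per compound, no replicates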
TAAR1 antagonist – human TAAR1 antagonism. Q96RJ0. CHO RD-HGA16 TAAR1, Fluo-8 calcium fluorescence, antagonist. inhibition, % at 3 µM. 360,000 tested, 1.5% active. AID 624466;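 active = inhibition above a per-plate cutoff, the mean inhibition of test compounds on that plate plus 3 SD, cut at about 49% in these data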;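 also: 0% = DMSO plus EC80 beta-PEA response and 100% = DMSO alone without agonist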
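Assay system: RD-HGA16 CHO cells with stable hTAAR1 and Gα16 / Reagent: EC80 β-phenethylamine stimulus / Doses: 3 µM, single point / Timing: dye loading 75 min at 37 °C, then 30 min room temperature / Measured by: Fluo-8 intracellular calcium dye fluorescence, real-time kinetic reads / Controls: vehicle wells and EC80 agonist wells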
TAAR1 agonist – agonists of human TAAR1; Q96RJ0; CHO RD-HGA16 TAAR1, Fluo-8 calcium fluorescence; vehicle wells 0%, saturating PEA agonist 100%; activation, % at 3 µM; 360,000 tested, 0.99% active; AID 624467;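 active = activation above the mean activation of all test compounds in the run plus 3 SD, cut at about 38% in these data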
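Repeats: no replicates (n 1) | Material: CHO-derived RD-HGA16 cells with stable Gα16 and human TAAR1 | Technique: Kinetic Fluo-8 calcium fluorescence | Schedule: 17-24 h seeding, 75 min 37 °C dye, 30 min RT | Evaluation: % activation from peak over basal fluorescence ratio, DMSO-to-PEA scaled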
B2AR ag – activates human beta-2 adrenergic receptor causing internalization; P07550; 340,000 tested, 0.43% active; response, % (concentration not given with the values); Am2.2-beta2AR cells, FAP receptor internalization, flow cytometry;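 active = response above a set limit, near 3 SD of response in nonfluorescent compounds, cut at about 42% in these data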
Target sequence (P07550 whole entry, looked up): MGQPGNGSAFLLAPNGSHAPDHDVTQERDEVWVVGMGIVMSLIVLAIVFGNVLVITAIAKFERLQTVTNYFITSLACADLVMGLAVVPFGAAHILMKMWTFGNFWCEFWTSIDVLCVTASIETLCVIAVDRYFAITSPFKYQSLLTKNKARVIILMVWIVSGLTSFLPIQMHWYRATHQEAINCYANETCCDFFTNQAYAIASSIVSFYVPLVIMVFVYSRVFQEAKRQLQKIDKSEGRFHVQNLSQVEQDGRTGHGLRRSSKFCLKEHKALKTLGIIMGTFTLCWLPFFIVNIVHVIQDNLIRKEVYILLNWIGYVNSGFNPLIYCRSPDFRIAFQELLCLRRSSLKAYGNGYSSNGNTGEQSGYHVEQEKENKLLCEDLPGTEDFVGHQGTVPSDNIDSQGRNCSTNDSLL
HTR2A ag – mouse HTR2A agonism via beta-arrestin recruitment; P35363; CHO-K1 mHTR2A beta-arrestin complementation, luminescence; percent of 30 µM serotonin response; activation, % at 7.6 µM; 360,000 tested, 0.66% active; AID 624169;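 active = activation above a run cutoff, the mean activation of all tested compounds plus 3 SD, cut at about 14% in these data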;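 also: 0% = plate median of compound wells and 100% = 30 µM serotonin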
MC4R barr agon – agonists of human melanocortin 4 receptor (MC4R) beta-arrestin. AID 540308. U2OS MC4R beta-arrestin complementation, luminescence; percent of melanotan II response, DMSO zero. P32245. activation, % at 8.9 µM. 360,000 tested, 0.98% active;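 active = activation above a per-plate cutoff, the mean activation of sample wells on that plate plus 3 SD, cut at about 8% in these data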
OPRM1 ag – OPRM1 agonism in mouse HTR2A counterscreen. shares compounds with HTR2A ag. U2OS OPRM1 beta-arrestin PathHunter, luminescence; DMSO 0%, DAMGO 9.3 µM 100%. activation, % at 9.3 µM. 2,300 tested, 5.3% active;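 active = mean activation above the mean of DMSO-only wells plus 3 SD, cut at about 0.5% in these data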
HTR2A ag conf – mouse HTR2A agonism confirmed | CHO-K1 PathHunter beta-arrestin recruitment, luminescence; DMSO 0%, 30 µM serotonin 100% | activation, % at 7.6 µM | AID 624381 | shares compounds with HTR2A ag | 2,300 tested, 19% active;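 active = mean activation across triplicates above the hit threshold derived in the original primary screen, cut at about 15% in these data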
* hit, by the source's call; · = no result shown. An excerpt weighted towards active compounds, which were near 4.3% of everything screened.

SMILES	MC4R antag cAMP	TAAR1 antagonist	TAAR1 agonist	B2AR ag	HTR2A ag	MC4R barr agon	OPRM1 ag	HTR2A ag conf
O=[N+]([O-])c1cccc(CN2CCN(c3ncccn3)CC2)c1	8.2	-15.9	2.6	16.4	14.6*	1.6	-0.1	59.5*
CCOC(=O)C1CCCN(C(=O)CCc2nc3sc4c(c3c(=O)[nH]2)CCCC4)C1 (configuration not stated)	15.2	-15.2	1.9	-1.5	-5.4	0.1	·	·
Cc1cccc(C(=O)OCC(=O)c2c(N)n(CC(C)C)c(=O)n(C)c2=O)c1O	6.1	33.6	10.5	15.8	-1.3	4.5	·	·
Cc1ccc(NCN2C(=O)c3ccccc3C2=O)c(C)n1	·	-12.3	1.1	·	·	·	·	·
O=C(CSc1nc(-c2cccs2)nc2ccccc12)NC1CCS(=O)(=O)C1 (configuration not stated)	17.3	-0.2	-0.2	-18.5	19.1*	-0.2	0.5*	-2.3
Cc1ccc2nc(N(CCCN(C)C)C(=O)c3ccc(S(=O)(=O)N4CCOCC4)cc3)sc2c1	6.0	-12.2	6.9	1.4	-6.3	-0.8	·	·
Cc1ccsc1C(=O)OCC(=O)NCC1CCCO1 (configuration not stated)	-7.0	-11.8	6.3	-4.5	18.4*	-1.7	-0.6	-1.9
Cc1ccc(S(=O)(=O)NCC2CCC(C(=O)NCc3ccc4c(c3)OCO4)CC2)cc1 (configuration not stated)	2.7	-7.5	7.5	3.2	-4.6	0.5	·	·
C=CCn1c2ccccc2c2nnc(SCCCn3c(=O)[nH]c4ccccc43)nc21	-30.1	56.0*	9.8	8.1	17.2*	-0.4	-0.5	3.2
O=C(CSc1n[nH]c(=O)[nH]c1=O)Nc1ccc(Br)cc1Br	2.8	-6.1	-0.2	4.6	-4.4	-2.1	·	·
Cc1ccc(S(=O)(=O)CCC(=O)OCc2cc(=O)oc3cc(C)ccc23)cc1	-3.1	2.4	3.2	-5.9	-8.2	-3.1	·	·
O=C1C2CCCN2C(c2ccc(F)cc2)N1c1cccc(Cl)c1 (configuration not stated)	-1.1	-7.4	0.7	-2.6	16.9*	-0.9	-0.5	1.3
FC(F)(F)c1cccc(CN2CCN(c3ncccn3)CC2)c1	5.8	0.3	-0.9	-2.6	20.5*	0.7	-0.6	65.9*
Cc1cccc2sc(NNC(=O)C3=COCCO3)nc12	-12.2	-7.6	4.4	0.0	16.8*	-0.3	-0.4	-0.9
Cn1nccc1C(=O)Nc1nnc(C2CC2)s1	21.2	-22.8	2.3	2.1	15.4*	0.9	-0.4	3.3
COCCOC(=O)c1c(NC(=O)CN2CCc3ccccc32)sc(C(N)=O)c1C	4.7	-8.4	0.3	6.8	1.9	-0.5	·	·
Cc1ccccc1-c1cnc(C(O)c2ccc(C(C)(C)C)cc2)[nH]1 (configuration not stated)	1.2	2.6	1.8	·	-5.3	3.9	·	·
Cc1ccc(NC(=O)CN2CCOCC2)cc1	9.8	-23.8	5.6	2.5	14.5*	-0.6	-0.5	-0.2
CSCCC(c1nc2ccccc2[nH]1)n1c(-c2ccc3ncccc3c2)nc2ccccc21 (configuration not stated)	·	-7.0	10.2	·	2.2	·	·	·
O=C(/C=C/c1ccccc1[N+](=O)[O-])Nc1cc(S(=O)(=O)N2CCOCC2)ccc1N1CCOCC1	1.4	-10.5	1.9	8.7	-2.2	-2.3	·	·
CCOc1ccccc1CN1CCN(Cc2ccon2)CC1CCO (configuration not stated)	2.9	-0.9	0.0	9.2	-1.9	-0.7	·	·
Cc1ccsc1C(=O)N1CCCC(C)(C(=O)O)C1 (configuration not stated)	5.7	-5.8	1.0	·	14.5*	-0.3	-0.5	-1.8
CCCCCNC(=O)C(c1ccc(OC)cc1)n1c(=O)c(-c2cc3ccccc3[nH]2)nc2ccccc21 (configuration not stated)	·	-10.9	-0.7	·	-0.3	·	·	·
CC(=O)N1N=C(c2c(-c3ccccc3)c3cc(Br)ccc3[nH]c2=O)CC1c1ccco1 (configuration not stated)	15.3	-25.1	4.4	5.1	24.5*	7.2	0.5	29.5*
Cc1cccc(N2CCN(CC(O)COc3ccc4ccccc4c3)CC2)c1 (configuration not stated)	4.2	-21.6	2.2	-1.6	15.3*	1.3	-0.1	52.5*
SMILES	MC4R antag cAMP	TAAR1 antagonist	TAAR1 agonist	B2AR ag	HTR2A ag	MC4R barr agon	OPRM1 ag	HTR2A ag conf
Cc1ccc(S(=O)(=O)CCC(=O)OCC(=O)N(C)c2ccccc2)cc1	13.0	-5.0	1.5	-0.8	10.9	-2.1	·	·
COc1ccc(N2CCN(C(=O)COC(=O)c3ccco3)CC2)cc1	-2.2	0.5	1.2	-9.5	15.1*	0.1	0.4	-1.0
O=C(CCN1CCN(c2ccccc2F)CC1)Nc1ccc2c(c1)OCO2	-1.1	-1.3	6.0	-1.5	17.6*	0.0	-0.3	59.4*
COc1ccc(CN2CCN(CC(O)Cn3c4ccccc4c4ccccc43)CC2)cc1 (configuration not stated)	11.6	7.2	10.8	23.9	19.4*	9.5*	1.1*	8.5
CC(C)NC(=O)C1(C)CN(S(C)(=O)=O)CC(=O)N1CCc1ccccc1F (configuration not stated)	·	-2.2	2.1	·	1.2	·	·	·
CN(C)c1ccc(NC(=O)Cn2ncn3c(cc4ccccc43)c2=O)cc1	4.6	-6.1	0.1	-6.1	2.1	-0.3	·	·
O=C(C[C@H]1C[C@@H]2c3cc(NC(=O)Nc4ccccc4)ccc3O[C@@H]2[C@@H](CO)O1)NCC1CC1	-4.9	-12.7	1.0	·	-4.1	0.6	·	·
Cc1ccc(S(=O)(=O)CCC(=O)Nc2nc(C(C)(C)C)cs2)cc1	6.2	1.6	0.0	0.7	-2.2	-1.4	·	·
COc1ccc(CN2CCN(c3ccccn3)CC2)c(OC)c1	7.6	-15.4	6.0	-2.6	40.2*	-1.9	-0.2	82.4*
Cc1cc(C=O)c(O)cc1O	9.2	7.3	0.1	-4.8	-6.0	-0.2	·	·
Cc1c(CNCCCc2ccccc2)c(C(=O)O)c(C)n1Cc1ccccc1	1.0	-4.6	11.0	2.8	-0.8	-1.7	·	·
CCN(CC(=O)Nc1ccc(NC(C)=O)cc1)C(=O)CSCC(=O)Nc1ccc(C)cc1	8.8	0.6	0.5	1.1	0.8	-1.2	·	·

Screening data: PubChem BioAssay, several laboratories
